ChEMBL document CHEMBL4414568, “Development of Novel Irreversible Pyruvate Kinase M2 Inhibitors” (J Med Chem, 2019)
Calls of active or inactive are those of the source. The calls are words filed in the database; no cut-off is given here.

Columns and labels:
Pyruvate kinase PKM [1] = target: T1, Pyruvate kinase PKM (Homo sapiens, UniProt P14618); test: Inhibition of recombinant human N-terminal His-tagged PKM1 expressed in Escherichia coli at 0.125 to 0.5 uM using PEP as substrate incubated for 20 mins by OxiRed probe-based colorimetric analysis
How it was run: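 Recombinant PKM1 or PKM2 incubated with compound at room temperature for 20 min. Remaining activity measured by the same colorimetric kit: PEP + […], PK then pyruvate oxidase, H2O2 read-out. n = 3.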
Target sequence in this assay (P14618 whole entry): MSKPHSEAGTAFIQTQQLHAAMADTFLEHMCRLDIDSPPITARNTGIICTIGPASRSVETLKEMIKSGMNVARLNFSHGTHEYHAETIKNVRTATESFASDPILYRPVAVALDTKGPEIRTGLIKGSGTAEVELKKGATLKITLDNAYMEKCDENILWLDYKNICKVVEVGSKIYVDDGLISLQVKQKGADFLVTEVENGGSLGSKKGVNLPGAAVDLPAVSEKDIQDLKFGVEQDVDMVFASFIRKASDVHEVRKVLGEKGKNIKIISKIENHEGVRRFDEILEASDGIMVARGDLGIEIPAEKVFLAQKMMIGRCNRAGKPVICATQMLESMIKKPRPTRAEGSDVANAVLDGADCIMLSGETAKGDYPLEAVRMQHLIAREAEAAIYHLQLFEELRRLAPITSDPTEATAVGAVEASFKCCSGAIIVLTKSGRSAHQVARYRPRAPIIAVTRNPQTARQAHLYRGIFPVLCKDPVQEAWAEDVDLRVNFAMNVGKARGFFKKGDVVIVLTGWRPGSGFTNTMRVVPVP

Pyruvate kinase PKM [2] = target: T1, Pyruvate kinase PKM; test: Inhibition of PKM2 in human PC9 cells assessed as decrease in extracellular acidification rate preincubated for 4 hrs followed by glucose/oligomycin/2-DG addition and measured after 1 hr by seahorse XFe96 analyser based assay; format: cell-based
How it was run: (§1)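 PC-9 cells, 5 × 10^4 per well, seeded 24 h ahead, then treated with DMSO or compound at 0.25, 0.5 or 1 µM for 4 h at 37 °C. Cells held 1 h without CO2 in glycolysis medium. Seahorse glycolysis stress test with serial injections of 10 mM glucose, oligomycin and 50 mM 2-DG; ECAR and OCR recorded together. Six wells per point.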
Target sequence in this assay (P14618 2-531 limits assumed): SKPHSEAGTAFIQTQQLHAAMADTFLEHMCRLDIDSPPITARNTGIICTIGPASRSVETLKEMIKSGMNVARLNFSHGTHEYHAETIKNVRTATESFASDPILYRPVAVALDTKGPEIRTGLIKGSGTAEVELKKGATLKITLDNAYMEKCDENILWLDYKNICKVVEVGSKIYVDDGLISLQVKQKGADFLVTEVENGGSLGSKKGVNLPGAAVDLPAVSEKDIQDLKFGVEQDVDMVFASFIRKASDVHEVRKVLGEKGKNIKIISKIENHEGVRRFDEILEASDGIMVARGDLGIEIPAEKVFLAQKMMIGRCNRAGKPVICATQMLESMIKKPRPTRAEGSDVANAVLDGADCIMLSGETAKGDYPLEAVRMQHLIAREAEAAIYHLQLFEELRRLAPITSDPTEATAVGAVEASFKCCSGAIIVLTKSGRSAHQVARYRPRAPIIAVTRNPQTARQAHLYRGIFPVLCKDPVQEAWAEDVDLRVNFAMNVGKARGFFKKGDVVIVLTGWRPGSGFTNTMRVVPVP

Pyruvate kinase PKM [3] = target: T1, Pyruvate kinase PKM; test: Binding affinity to recombinant human N-terminal His6-tagged PKM2 expressed in Escherichia coli BL21 (DE3) assessed as Cys326-adduct formation by NanoLC-MS/MS analysis
How it was run: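 In-house His-tag PKM2 from E. coli BL21(DE3), purified by Ni-NTA then Superdex 200, treated with compound. Reduced with 30 mM DTT at 37 °C for 1 h, alkylated with 30 mM iodoacetamide for 1 h in the dark, trypsin 1:30 w/w overnight at 37 °C. Digests from 6 experiments pooled, 48 nanoLC-MS/MS runs in data-dependent mode, Orbitrap MS1.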
Target sequence in this assay (P14618 2-531 limits assumed): as above

Pyruvate kinase PKM [4] = target: T1, Pyruvate kinase PKM; test: Binding affinity to PKM2 in human PC9 cells incubated for 1 hr by ABPP-SILAC assay; format: cell-based
How it was run: (§2)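 PC-9 cells passaged at least six times in SILAC DMEM with 10% dialyzed FBS plus 100 µg/mL light or 13C/15N-labeled Arg/Lys. Heavy cells got ABPP probe (1 µM) and light cells DMSO, 1 h at 37 °C. Cells mixed 1:1, sonicated, spun at 100,000g, protein normalized to 1 mg/mL. Click biotin-azide, streptavidin bead pulldown 16 h at 4 °C, SDS-PAGE, on-bead trypsin digestion, LC-MS/MS.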
Target sequence in this assay (P14618 2-531 limits assumed): as above

[5] = target: T2, Malonate--CoA ligase ACSF3, mitochondrial (Homo sapiens) (UniProt Q4G176); test: Binding affinity to ACSF3 in human PC9 cells incubated for 1 hr by ABPP-SILAC assay; format: cell-based; how it was run: as §2
T2 sequence (whole entry): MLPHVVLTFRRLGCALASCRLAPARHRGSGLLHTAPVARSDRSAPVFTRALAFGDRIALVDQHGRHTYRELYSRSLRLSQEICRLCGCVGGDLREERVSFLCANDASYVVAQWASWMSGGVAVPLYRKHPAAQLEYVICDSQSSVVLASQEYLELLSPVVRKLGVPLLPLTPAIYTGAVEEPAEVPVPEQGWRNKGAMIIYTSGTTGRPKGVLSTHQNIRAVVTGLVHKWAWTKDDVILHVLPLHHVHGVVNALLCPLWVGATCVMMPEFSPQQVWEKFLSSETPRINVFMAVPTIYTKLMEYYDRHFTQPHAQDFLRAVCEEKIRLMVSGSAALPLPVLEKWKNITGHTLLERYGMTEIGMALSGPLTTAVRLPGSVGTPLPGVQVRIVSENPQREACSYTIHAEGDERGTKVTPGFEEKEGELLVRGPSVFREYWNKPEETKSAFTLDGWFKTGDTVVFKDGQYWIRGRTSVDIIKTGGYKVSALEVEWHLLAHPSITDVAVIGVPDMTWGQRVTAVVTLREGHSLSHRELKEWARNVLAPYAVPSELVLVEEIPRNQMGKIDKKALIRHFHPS

PC-9 [6] = test: Down regulation of PKM2 expression in human PC9 cells incubated for 24 hrs by Western blot analysis; format: functional, cell-based
How it was run: (§3)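 PC-9 cells seeded at 5 × 10^5 cells/mL; after 24 h given 0–1 µM compound or DMSO for 24 h. Lysates run on 10% SDS-PAGE, transferred to nitrocellulose, probed for PKM2, EGFR, p-STAT3, STAT3, p-β-catenin, β-catenin and β-actin with HRP secondaries, ECL detection.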

LNCaP = test: Antiproliferative activity against human LNCAP cells assessed as reduction in cell viability incubated for 24 hrs by MTT assay; format: functional, cell-based
How it was run: (§4)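 Cells seeded at 3,500 per well in 10% FBS and left overnight, then exposed to test agent or vehicle in 5% FBS for 24 h. MTT added for 1 h, then medium swapped for DMSO and absorbance read at 560 nm. Viability given as percent of vehicle-treated control. Run in triplicate.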

PC-9 [7] = test: Antitumor activity against human PC9 cells xenografted in athymic nude mouse assessed as reduction in tumor volume at 10 mg/kg, ip administered once daily for 25 days measured post-last dose; format: functional, organism-based
How it was run: (§5)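 Female nude mice, 6 weeks old, given s.c. 1 × 10^6 PC-9 cells in Matrigel (1:1). From day 7, once-daily i.p. vehicle or 10 mg/kg compound in sterile water with 0.5% methylcellulose and 0.1% Tween-80, n = 8 per group, for 25 days. Tumor volume and body weight followed, tumors weighed at end.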

MDA-MB-231 = test: Antiproliferative activity against human MDA-MB-231 cells assessed as reduction in cell viability incubated for 24 hrs by MTT assay; format: functional, cell-based; conditions: MDA-MB-231, 24 h; how it was run: as §4
PC-9 [8] = test: Induction of ROS production in human PC9 cells at 0.25 and 0.5 uM incubated for 6 hrs by H2DCFDA dye-based fluorescence assay; format: functional, cell-based
How it was run: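 PC-9 cells at 2 × 10^4 per well, after 24 h treated with compound or DMSO for 6 h. Cells washed, given 1X ROS label in assay buffer for 45 min at 37 °C in the dark, fluorescence read at Ex/Em 495/529 nm as an end point. n = 3.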

PC-9 [9] = test: Induction of basal oxygen consumption rate in human PC9 cells at 0.25 to 1 uM measured after 4 hrs in absence of glucose by seahorse XF96 flux analyser based assay; format: functional, cell-based; how it was run: as §1
Mus musculus [10] = test: In vivo inhibition of PKM2 in human PC9 cells xenografted in athymic nude mouse assessed as reduction in STAT3 expression at 10 mg/kg, ip administered once daily for 25 days measured post-last dose by Western blot analysis; format: functional, organism-based
How it was run: (§6)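 Tumors from PC-9 xenograft nude mice given 10 mg/kg i.p. daily or vehicle for 25 days (n = 8 per group) were lysed for Western blots of PKM2, EGFR, Stat3 and β-catenin. Bands quantified by ImageJ and normalized to GAPDH.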

Pyruvate kinase PKM [11] = target: T1, Pyruvate kinase PKM; test: Inhibition of PKM2 in human PC9 cells assessed as reduction in STAT3 phosphorylation incubated for 24 hrs by Western blot analysis; format: cell-based; how it was run: as §3
Target sequence in this assay (P14618 2-531 limits assumed): as the sequence (P14618 2-531 limits assumed) above

Mus musculus [12] = test: In vivo inhibition of PKM2 in human PC9 cells xenografted in athymic nude mouse assessed as reduction in PKM2 expression at 10 mg/kg, ip administered once daily for 25 days measured post-last dose by Western blot analysis; format: functional, organism-based; how it was run: as §6
Pyruvate kinase PKM [13] = target: T1, Pyruvate kinase PKM; test: Inhibition of PKM2 in human PC9 cells assessed as down regulation of EGFR expression incubated for 24 hrs by Western blot analysis; format: cell-based; how it was run: as §3
Target sequence in this assay (P14618 2-531 limits assumed): as the sequence (P14618 2-531 limits assumed) above

[14] = Toxicity in athymic nude mouse xenografted with human PC9 cells assessed as reduction in body weight at 10 mg/kg, ip administered once daily for 25 days measured during compound dosing; format: organism-based; conditions: in vivo, 600 h; how it was run: as §5

inhibition (INH) (Pyruvate kinase PKM [1]): Not Active | inhibition (Pyruvate kinase PKM [2]): Dose-dependent effect | Activity (Pyruvate kinase PKM [3]): Active | Activity (Pyruvate kinase PKM [4]): Active | Activity [5]: Active | IC50 (LNCaP): > 2000 nM | IC50 (MDA-MB-231): 100 nM | inhibition (Pyruvate kinase PKM [11]): Dose-dependent effect | inhibition (Pyruvate kinase PKM [13]): Dose-dependent effect
Compound: C#CC(=O)Nc1ccc(-n2nc(CCC(=O)NC)cc2-c2ccc(-c3ccc(C(F)(F)F)cc3)cc2)cc1
Activity (PC-9 [6]): Dose-dependent effect | Activity (PC-9 [7]): Active | Activity (PC-9 [8]): inactive | Activity (PC-9 [9]): Active | inhibition (Mus musculus [10]): Active | inhibition (Mus musculus [12]): Active | Activity [14]: Non-Toxic
